# From ChEMBL document CHEMBL3862019, “Synthesis of novel ethyl 2,4-disubstituted 8-(trifluoromethyl)pyrido[2',3':3,4]pyrazolo[1,5-a]pyrimidine-9-carboxylate derivatives as promising anticancer agents” (Bioorg Med Chem Lett, 2016)
# The source made the active and inactive calls. The rule behind the calls is not given here.
# Key:
# [1] = Cytotoxicity against HUVEC assessed as cell growth inhibition by MTT assay; assay type: toxicity, cell-based; conditions: human
# Outline: (§1)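 IC50 values were read from dose–response curves for compounds that gave above 60% inhibition in the initial test. HUVEC (ATCC CRL-1730) served as the normal cell line.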
# [2] = Cytotoxicity against human MDA-MB-231 cells assessed as cell growth inhibition by MTT assay; assay type: functional, cell-based; outline: as §1
# [3] = Cytotoxicity against human HepG2 cells assessed as cell growth inhibition by MTT assay; assay type: functional, cell-based; outline: as §1
# [4] = molecular target: T1, DNA topoisomerase 1 (Homo sapiens) (UniProt P11387); assay: Inhibition of human DNA TOP1 assessed as suppression of supercoiled plasmid HOT1 relaxation at 10 to 20 uM preincubated with enzyme followed by substrate addition measured after 30 mins by ethidium bromide dye-based agarose gel electrophoresis
# T1 sequence (whole entry): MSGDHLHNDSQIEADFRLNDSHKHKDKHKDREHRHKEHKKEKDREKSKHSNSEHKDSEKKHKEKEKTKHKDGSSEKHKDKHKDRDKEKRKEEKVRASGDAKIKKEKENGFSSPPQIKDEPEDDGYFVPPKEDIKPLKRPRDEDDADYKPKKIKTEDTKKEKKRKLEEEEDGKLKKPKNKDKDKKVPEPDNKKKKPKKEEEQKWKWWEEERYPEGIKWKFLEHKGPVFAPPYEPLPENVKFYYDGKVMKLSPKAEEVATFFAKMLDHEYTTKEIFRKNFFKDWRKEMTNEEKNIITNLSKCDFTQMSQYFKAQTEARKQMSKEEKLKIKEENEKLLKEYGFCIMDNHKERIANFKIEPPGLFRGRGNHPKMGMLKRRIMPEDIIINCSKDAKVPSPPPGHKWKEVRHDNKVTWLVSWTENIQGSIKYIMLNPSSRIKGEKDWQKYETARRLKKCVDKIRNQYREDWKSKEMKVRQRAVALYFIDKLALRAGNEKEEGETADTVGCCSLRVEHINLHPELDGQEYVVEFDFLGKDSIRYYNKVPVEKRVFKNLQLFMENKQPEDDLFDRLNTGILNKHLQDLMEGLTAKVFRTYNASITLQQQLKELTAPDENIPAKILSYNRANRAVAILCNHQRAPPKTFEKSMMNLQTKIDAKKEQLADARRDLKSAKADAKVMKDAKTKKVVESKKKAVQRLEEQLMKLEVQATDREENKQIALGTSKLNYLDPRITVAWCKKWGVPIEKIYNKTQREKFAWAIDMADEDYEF
# Outline: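 Supercoiled plasmid pHOT1 was incubated with human topoisomerase I, with compound or camptothecin control at 10 and 20. Relaxation was resolved on a 1% agarose gel run with ethidium bromide, alongside supercoiled and relaxed DNA marker lanes.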
# PC-3 = assay: Selectivity index, ratio of IC50 for HUVEC to IC50 for human PC3 cells
# Outline: (§2)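 SI is the IC50 in normal HUVEC divided by the IC50 of the same compound in the cancer cell line.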
# [5] = Cytotoxicity against human PC3 cells assessed as cell growth inhibition by MTT assay; assay type: functional, cell-based; conditions: PC-3; outline: as §1
# HeLa = assay: Selectivity index, ratio of IC50 for HUVEC to IC50 for human HeLa cells; outline: as §2
# HepG2 = assay: Selectivity index, ratio of IC50 for HUVEC to IC50 for human HepG2 cells; outline: as §2
# [6] = Cytotoxicity against human HeLa cells assessed as cell growth inhibition by MTT assay; assay type: functional, cell-based; outline: as §1
# [7] = Selectivity index, ratio of IC50 for HUVEC to IC50 for human MDA-MB-231 cells; outline: as §2
# [8] = Cytotoxicity against HUVEC assessed as cell growth inhibition up to 100 uM by MTT assay; assay type: toxicity, cell-based; conditions: human
Structure (SMILES),Activity [1],IC50 [2] [µM],IC50 [3] [µM],inhibition [4],Ratio IC50 (PC-3),IC50 [5] [µM],Ratio IC50 (HeLa),Ratio IC50 (HepG2),IC50 [1] [µM],IC50 [6] [µM],Ratio IC50 [7],Activity [8]
CCOC(=O)c1cc2c(nc1C(F)(F)F)nn1c(-c3ccc(Cl)cc3)cc(-c3ccccc3)nc21,Non-Toxic,–,–,–,–,–,–,–,–,–,–,–
CCOC(=O)c1cc2c(nc1C(F)(F)F)nn1c(-c3ccc[nH]3)cc(-c3ccccc3)nc21,–,10.3,14.8,Active,7.86,12.1,7.26,6.43,95.2,13.1,9.24,–
CCOC(=O)c1cc2c(nc1C(F)(F)F)nn1c(-c3ccc(OC)cc3)cc(-c3ccc(OC)cc3)nc21,Non-Toxic,–,–,–,–,–,–,–,–,–,–,–
CCOC(=O)c1cc2c(nc1C(F)(F)F)nn1c(CC)cc(CC)nc21,–,–,–,–,–,–,–,–,–,–,–,Non-Toxic
CCOC(=O)c1cc2c(nc1C(F)(F)F)nn1c(-c3ccc([N+](=O)[O-])cc3)cc(-c3ccccc3)nc21,–,12.2,14.2,–,5.57,16.3,4.98,6.39,90.8,18.2,7.44,–
CCOC(=O)c1cc2c(nc1C(F)(F)F)nn1c(-c3c(F)cc(OC)cc3F)cc(-c3cccs3)nc21,–,21.1,23.5,–,4.07,22.8,4.54,3.94,92.8,20.4,4.39,–
CCOC(=O)c1cc2c(nc1C(F)(F)F)nn1ccc(C)nc21,–,12.1,11.8,Active,8.17,11.4,8.79,7.89,93.2,10.6,7.7,–
CCOC(=O)c1cc2c(nc1C(F)(F)F)nn1c(-c3ccccc3)cc(C)nc21,–,28.6,–,–,–,–,3.05,–,91.1,29.8,3.18,–
CCOC(=O)c1cc2c(nc1C(F)(F)F)nn1c(-c3ccc(OC)cc3)cc(-c3ccccc3)nc21,Non-Toxic,–,–,–,–,–,–,–,–,–,–,–
CCOC(=O)c1cc2c(nc1C(F)(F)F)nn1c(-c3ccc(F)cc3)cc(-c3cccs3)nc21,–,17.1,16.8,–,5.68,15.1,5.61,5.11,85.9,15.3,5.02,–
CCOC(=O)c1cc2c(nc1C(F)(F)F)nn1c(-c3ccc(OC(F)(F)F)cc3)cc(-c3cccs3)nc21,–,17.2,12.6,–,7.55,11.9,5.58,7.13,89.9,16.1,5.22,–
CCOC(=O)c1cc2c(nc1C(F)(F)F)nn1c(-c3ccc(F)cc3)cc(-c3ccc(OC)cc3)nc21,–,17.2,16.1,–,5.43,15.9,5.46,5.36,86.4,15.8,5.02,–
CCOC(=O)c1cc2c(nc1C(F)(F)F)nn1c(C)cc(C)nc21,–,20.1,21.2,–,4.48,22.1,5.45,4.67,99.2,18.2,4.93,–
CCOC(=O)c1cc2c(nc1C(F)(F)F)nn1c(-c3ccccc3C)cc(-c3cccs3)nc21,Non-Toxic,–,–,–,–,–,–,–,–,–,–,–
CCOC(=O)c1cc2c(nc1C(F)(F)F)nn1c(C(F)(F)F)cc(C)nc21,–,24.3,–,–,–,–,3.44,–,88.2,25.6,3.62,–
O=c1[nH]cc(F)c(=O)[nH]1 [FLUOROURACIL],–,1.9,1.8,–,44.22,1.8,49.75,44.22,79.6,1.6,41.89,–
